ChEMBL document CHEMBL4706606, “Re-evaluating pretomanid analogues for Chagas disease: Hit-to-lead studies reveal both in vitro and in vivo trypanocidal efficacy” (Eur J Med Chem, 2020)
pIC50: −log10 of the molar value. Converted amounts (≈) assume the structure as drawn. The source made the active and inactive calls. The calls are words filed in the database; no cut-off is given here.

Key:
[1] = system: Trypanosoma cruzi; assay: Antitrypanosomal activity against Trypanosoma cruzi Tulahuen strain C2C4 amastigotes infected in […] cells assessed as reduction in parasite growth incubated for 48 hrs by chlorophenol red-fl-D-galactopyranoside based colorimetric analysis relative to control; type: functional
[2] = Inhibition of Trypanosoma cruzi Tulahuen C4 strain CYP51 expressed in Escherichia coli by fluorescence based assay
[3] = system: Trypanosoma cruzi; assay: Antitrypanosomal activity against Trypanosoma cruzi Tulahuen strain C2C4 amastigotes infected in […] cells assessed as reduction in parasite growth incubated for 48 hrs by chlorophenol red-fl-D-galactopyranoside based colorimetric analysis; type: functional, organism-based; details: for pIC50: Tulahuen strain C2C4, NIH3T3, 48 h; for IC90: Tulahuen strain C2C4, NIH3T3, time 48 hrs
[4] = Selectivity index, ratio of IC50 for cytotoxicity against rat 3T3 cells to IC50 for antitrypanosomal activity against Trypanosoma cruzi Tulahuen strain C2C4 amastigotes infected in rat 3T3 cells; details: 3T3 cells
[5] = Cytotoxicity against rat 3T3 cells assessed as reduction in cell viability incubated for 72 hrs by alamar blue assay; type: ADME, cell-based; details: NIH3T3, 72 h
[6] = system: L6; assay: Cytotoxicity against rat L6 cells assessed as reduction in cell viability incubated for 72 hrs by alamar blue assay; type: ADME, cell-based; details: L6, 72 h
[7] = Kinetic solubility of compound in water sonicated for 15 mins by HPLC analysis
[8] = system: Trypanosoma cruzi; assay: Antitrypanosomal activity against Trypanosoma cruzi Y strain amastigotes infected in U2OS cells assessed as inhibition of parasite growth at 0.37 ug/ml by image-based assay relative to control
[9] = Selectivity index, ratio of IC50 for cytotoxicity against rat L6 cells to IC50 for antitrypanosomal activity against Trypanosoma cruzi Tulahuen strain C2C4 amastigotes infected in rat L6 cells
[10] = system: Trypanosoma cruzi; assay: Antitrypanosomal activity against Trypanosoma cruzi Tulahuen strain C2C4 amastigotes infected in rat L6 cells assessed as inhibition of parasite growth incubated for 96 hrs by chlorophenol red-fl-D-galactopyranoside based colorimetric analysis; type: functional, organism-based; details: for pIC50: Tulahuen strain C2C4, L6, 96 h; for IC90: Tulahuen strain C2C4, L6, time 96 hrs
Summary of the method: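 Tulahuen strain TcVI T. cruzi expressing β-galactosidase, grown in L6 rat skeletal myoblast host cells. IC50/IC90 growth inhibition. Each value is the mean of ≥2 independent determinations using fresh sample stock.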

[11] = Half life in human liver microsomes incubated for 60 mins
[12] = system: Trypanosoma cruzi; assay: Antitrypanosomal activity against Trypanosoma cruzi Y strain amastigotes infected in U2OS cells assessed as inhibition of parasite growth at […] by image-based assay relative to control
[13] = system: Trypanosoma cruzi; assay: Antitrypanosomal activity against Trypanosoma cruzi Y strain amastigotes infected in U2OS cells assessed as inhibition of parasite growth at 3.3 ug/ml by image-based assay relative to control
[14] = system: Trypanosoma cruzi; assay: (§1) Antitrypanosomal activity against bloodstream trypomastigotes form of Trypanosoma cruzi Tulahuen strain C2C4 infected in Swiss mouse assessed as reduction in parasitemia at 50 mg/kg, po qd administered for 20 days starting from day 8 post infection and measured for 28 days by neubauer haemocytometer based microscopic analysis; type: functional, organism-based; details: time 20.0 day
Summary of the method: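 Female Swiss mice, 5 per group, infected i.p. with 5 x 10^4 bloodstream trypomastigotes (Tulahuen). Oral dosing once daily for 20 days from day 8 p.i., vehicle HPMC-SV with 5% DMSO. Tail blood, 3 μL diluted 1:10 in RBC lysis, counted by haemocytometer on days 8–28 p.i.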

[15] = biological target: Cytochrome P450 3A4 (Homo sapiens, UniProt P08684); assay: Inhibition of CYP3A4 in human liver microsome using testosterone as substrate
Cytochrome P450 3A4, sequence (P08684 whole entry): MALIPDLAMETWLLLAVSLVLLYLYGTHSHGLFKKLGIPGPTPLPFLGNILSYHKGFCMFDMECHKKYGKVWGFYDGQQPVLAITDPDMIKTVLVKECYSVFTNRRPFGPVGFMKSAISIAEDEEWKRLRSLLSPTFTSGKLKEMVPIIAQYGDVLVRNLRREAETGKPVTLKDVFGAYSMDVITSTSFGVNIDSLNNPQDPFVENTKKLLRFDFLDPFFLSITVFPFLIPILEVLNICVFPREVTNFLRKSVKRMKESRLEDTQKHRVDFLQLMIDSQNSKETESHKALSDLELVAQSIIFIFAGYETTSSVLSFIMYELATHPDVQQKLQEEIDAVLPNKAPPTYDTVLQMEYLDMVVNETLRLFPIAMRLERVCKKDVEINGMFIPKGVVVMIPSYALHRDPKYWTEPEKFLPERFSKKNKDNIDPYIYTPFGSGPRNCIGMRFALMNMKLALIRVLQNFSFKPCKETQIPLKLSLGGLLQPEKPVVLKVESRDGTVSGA

[16] = system: Trypanosoma cruzi; assay: Antitrypanosomal activity against Trypanosoma cruzi amastigotes assessed as inhibition of parasite growth at 10 ug/ml relative to control
[17] = Plasma concentration in Swiss mouse at 50 mg/kg, po measured upto 24 hrs by LC-MS/MS analysis
[18] = Kinetic solubility of compound in 0.1M HCl at pH 1 sonicated for 15 mins by HPLC analysis; type: physicochemical; details: read-out: Kinetic_solubility
Summary of the method: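 Solid mixed with 0.1 M HCl to a nominal 2 mM, sonicated 15 min, centrifuged 6 min. Supernatant diluted 2-fold and analysed by HPLC. Kinetic solubility from peak area against a DMSO standard solution.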

[19] = system: Trypanosoma cruzi; assay: Antitrypanosomal activity against bloodstream trypomastigotes form of Trypanosoma cruzi CL Brener infected in BALB/c mouse assessed as reduction in parasitemia at 50 mg/kg, po administered 5 days after 114 days post infection followed by cyclophosphamide induced immunosuppression on day 143 post infection and measured for 149 days by bioluminescence analysis; type: functional, organism-based; details: time 5.0 day
Summary of the method: (§2)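 Female BALB/c mice, 8 weeks old, ~18 g, 5 per group. Infected i.p. with 10^3 bloodstream trypomastigotes of bioluminescent CL Brener (pTRIX2-RE9h). From day 114 p.i., oral dosing once daily for 5 days: reference drugs at 100 mg/kg in HPMC-SV with 5% DMSO, PEG400 vehicle at 50 mg/kg. Cyclophosphamide 200 mg/kg i.p. on days 135, 139 and 143. Final imaging day 149. Ex vivo organ bioluminescence days 149-151.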

[20] = system: Trypanosoma cruzi; assay: Antitrypanosomal activity against bloodstream trypomastigotes form of Trypanosoma cruzi CL Brener infected in BALB/c mouse assessed as reduction of parasite in small intestine at 50 mg/kg, po qd administered for 5 days starting from day 114 post infection followed by cyclophosphamide induced …; type: functional, organism-based; details: time 5.0 day
[21] = system: Trypanosoma cruzi; assay: Antitrypanosomal activity against bloodstream trypomastigotes form of Trypanosoma cruzi CL Brener infected in BALB/c mouse assessed as reduction of parasite in mouth/nasal region at 50 mg/kg, po qd administered for 5 days starting from day 114 post infection followed by cyclophosphamide induced …; type: functional, organism-based; details: time 5.0 day
[22] = system: Trypanosoma cruzi; assay: Antitrypanosomal activity against bloodstream trypomastigotes form of Trypanosoma cruzi CL Brener infected in BALB/c mouse assessed as reduction in parasite in caecum at 50 mg/kg, po qd administered for 5 days starting from day 114 post infection followed by cyclophosphamide induced immunosuppression on days 135, 139 and 143 post infection and measured for 149 days by bioluminescence analysis; type: functional, organism-based; details: time 5.0 day; summary of the method: as §2
[23] = Thermodynamic solubility of compound in PEG400; type: physicochemical
[24] = Metabolic stability in CD-1 mouse liver microsomes assessed as parent compound remaining incubated for 1 hr; type: ADME, Microsome
Summary of the method: (§3)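 Pooled human or CD-1 mouse liver microsomes at 0.4 mg/mL microsomal protein. Percent parent remaining after 1 h incubation.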

[25] = Metabolic stability in human liver microsomes assessed as parent compound remaining incubated for 1 hr; type: ADME, Microsome; details: read-out: Stabilty; summary of the method: as §3
[26] = system: Trypanosoma cruzi; assay: as §1, with “20” for “50”; type: functional, organism-based; details: time 20.0 day
Summary of the method: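 Female Swiss mice, 5 per group, infected intraperitoneally with 5 x 10⁴ bloodstream trypomastigotes (Tulahuen). Oral dosing once daily for 20 days from day 8 p.i., with the commercial formulation diluted in water for injection. Tail blood (3 μL) taken on days 8 (predose), 9, 12, 14, 16, 19, 21 and 28 p.i., diluted 1:10 in red cell lysis buffer and counted by haemocytometer.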

[27] = system: Trypanosoma cruzi; assay: as §1, with “20” for “50”, “infection followed by cyclophosphamide induced immunosuppression […]” for “infection”, “51” for “28”; type: functional, organism-based; details: time 20.0 day
Summary of the method: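 Same infection (female Swiss mice, 5 x 10⁴ trypomastigotes ip) and 20-day oral course from day 8 p.i. After 10 days' rest, mice with very low or undetectable parasitemia got three cycles of cyclophosphamide, 50 mg/kg ip daily for 4 days then 3 days' rest, starting day 37 p.i. Blood parasitemia checked on days 37, 44, 51 and 58 p.i. by haemocytometer, with PCR detection also used.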

Compound	%max [1] [%]	pIC50 [2]	pIC50 [3]	IC90 [3] [nM]	selectivity ratio [4]	pIC50 [5]	pIC50 [6]	solubility kinetic at 0.25 h [7] [µg/mL]	selectivity ratio [9]	pIC50 [10]	IC90 [10] [nM]	also measured
O=[N+]([O-])c1cn2c(n1)OC[C@@H](OCC#Cc1ccc(-c3ccc(OC(F)(F)F)cc3)cn1)C2	99	< 5.00	6.14	1000	> 51	< 4.43	< 4.00	0.49 (≈ 1.06 µM)	> 313	6.49	990	inhibition at 0.37 µg/mL [8]: 44%; half-life at 1 h [11]: > 4.17 h
O=[N+]([O-])c1nc2n(n1)C[C@H](O)CO2	–	–	–	–	–	–	< 4.00	8750 (≈ 47000 µM)	> 63	5.80	6300	inhibition at […] [12]: 58%
CC1(COc2ccc(-c3ccc(F)cc3)cn2)CCn2cc([N+](=O)[O-])nc2O1 (stereo not given)	–	–	–	–	–	–	–	–	–	–	–	inhibition at 3.3 µg/mL [13]: 50%
CC1(COc2ccc(OC(F)(F)F)cc2)CCn2cc([N+](=O)[O-])nc2O1 (stereo not given)	100	–	–	1000	–	–	–	–	–	6.35	930	Activity [14]: Active; inhibition at 3.3 µg/mL [13]: 52%
O=[N+]([O-])c1cn2c(n1)OC[C@@H](OCc1ccc(-c3ccc(C(F)(F)F)cc3Cl)cc1)C2	–	–	–	–	–	–	4.47	0.48 (≈ 1.06 µM)	9.2	5.43	8000	pIC50 [15]: < 4.70; inhibition at 10 µg/mL [16]: 94%; concentration at 24 h [17]: 9.1 µM; half-life at 1 h [11]: > 4.17 h
O=[N+]([O-])c1cn2c(n1)OCC(COc1ccc(-c3ccc(F)cc3)cn1)C2 (stereo not given)	–	–	–	–	–	–	< 4.00	1.1 (≈ 2.97 µM)	> 4540	7.66	190	inhibition at […] [12]: 29%
O=[N+]([O-])c1cn2c(n1)OC[C@H](OCc1ccc(-c3ccc(C(F)(F)F)cc3Cl)cn1)C2	–	–	–	–	–	–	4.30	1 (≈ 2.2 µM)	75	6.17	2900	solubility kinetic at 0.25 h [18]: 299 µg/mL (≈ 657 µM)
O=[N+]([O-])c1cn2c(n1)OC[C@H](Oc1ccc(OC(F)(F)F)cc1)C2	99	< 5.00	5.92	1700	> 61	< 4.14	< 4.00	–	> 250	6.40	1000	Activity [19]: Active; Activity [20]: Active; Activity [21]: Active; Activity [22]: Active; concentration at 24 h [17]: 11 µM; solubility thermodynamic [23]: 21000 µg/mL (≈ 60800 µM)
O=[N+]([O-])c1cn2c(n1)OC[C@H](OCC#Cc1ccc(-c3ccc(OC(F)(F)F)cc3)cn1)C2	94	< 5.00	6.17	2200	> 55	< 4.43	–	< 0.1	–	–	–	remaining at 1 h [24]: 74%; remaining at 1 h [25]: 68%; solubility kinetic at 0.25 h [18]: 3 µg/mL (≈ 6.52 µM)
CC1(COCc2ccc(OCc3ccccc3)cc2)Cn2cc([N+](=O)[O-])nc2S1(=O)=O (stereo not given)	–	–	–	–	–	–	< 4.00	< 0.1	> 1200	7.08	240	inhibition at 3.3 µg/mL [13]: 59%; half-life at 1 h [11]: 0.417 h
O=[N+]([O-])c1cn2c(n1)OC[C@H](OCC#Cc1ccc(-c3ccc(C(F)(F)F)cc3)cn1)C2	95	< 5.00	6.57	1700	> 137	< 4.43	–	0.68 (≈ 1.53 µM)	–	–	–	remaining at 1 h [24]: 76%; remaining at 1 h [25]: 58%; solubility kinetic at 0.25 h [18]: 7.6 µg/mL (≈ 17.1 µM)
O=[N+]([O-])c1cn2c(n1)OC[C@@H](OCC#Cc1ccc(-c3ccc(C(F)(F)F)cc3)cn1)C2	97	< 5.00	6.29	1700	> 73	< 4.43	< 4.00	0.33 (≈ 0.743 µM)	> 435	6.64	590	inhibition at […] [12]: 48%
CC[C@@H]([C@H](C)O)n1ncn(-c2ccc(N3CCN(c4ccc(OC[C@@H]5CO[C@@](Cn6cncn6)(c6ccc(F)cc6F)C5)cc4)CC3)cc2)c1=O [POSACONAZOLE]	85	7.28	8.92	4.9	> 833	< 6.00	–	–	–	–	–	Activity [26]: Active; Activity [27]: Active
